In ChEMBL document CHEMBL2331224 (J Med Chem, 2013):

Key:
[1] = target: T1, Retinoic acid receptor RXR-alpha (Homo sapiens) (UniProt P19793); assay: Partial agonist activity at RXRalpha (unknown origin) expressed in COS1 cells after 18 hrs by luciferase reporter gene assay relative to bexarotene; format: cell-based; conditions: COS-1
T1 sequence (whole entry): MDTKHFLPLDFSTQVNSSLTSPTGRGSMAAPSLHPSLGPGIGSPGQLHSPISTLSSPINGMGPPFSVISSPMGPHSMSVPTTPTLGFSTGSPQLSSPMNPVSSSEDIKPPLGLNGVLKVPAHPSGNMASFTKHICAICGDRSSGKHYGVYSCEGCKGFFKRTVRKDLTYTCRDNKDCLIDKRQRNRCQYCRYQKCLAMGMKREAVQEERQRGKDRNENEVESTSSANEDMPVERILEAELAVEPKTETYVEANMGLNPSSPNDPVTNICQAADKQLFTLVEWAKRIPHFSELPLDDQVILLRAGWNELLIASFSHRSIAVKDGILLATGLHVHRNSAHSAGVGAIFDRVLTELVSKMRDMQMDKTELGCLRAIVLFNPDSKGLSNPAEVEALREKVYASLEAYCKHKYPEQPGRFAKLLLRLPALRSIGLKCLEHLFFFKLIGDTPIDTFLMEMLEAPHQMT
Outline: (§1)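 COS-1 cells in DMEM with 10% FBS at 37 °C, 5% CO2, transfected with RXRα, an RXR-response-element luciferase reporter and a SEAP background vector. Cells were seeded at about 2.0 × 10⁴ per well with compound (DMSO below 1%) for 18 h. Luciferase was normalized to SEAP and expressed relative to 1 μM reference RXR full agonist as 100%. EC50 came from full dose-response curves. Triplicates, at least three experiments.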

[2] = target: T1, Retinoic acid receptor RXR-alpha (Homo sapiens); assay: Transactivation of RXRalpha (unknown origin) expressed in COS1 cells at 0.1 uM after 18 hrs by luciferase reporter gene assay relative to bexarotene; format: cell-based; conditions: COS-1; outline: as §1
[3] = target: T2, Retinoic acid receptor RXR-alpha (Homo sapiens, UniProt P19793); assay: Partial agonist activity at RXRalpha (unknown origin) expressed in COS1 cells after 18 hrs by luciferase reporter gene assay; format: cell-based, COS-1; outline: as §1
T2 sequence (P19793 whole entry): T1 sequence (whole entry)

[4] = target: T1, Retinoic acid receptor RXR-alpha (Homo sapiens); assay: Transactivation of RXRalpha (unknown origin) expressed in COS1 cells at 10 uM after 18 hrs by luciferase reporter gene assay relative to bexarotene; format: cell-based; conditions: COS-1; outline: as §1
[5] = target: T1, Retinoic acid receptor RXR-alpha (Homo sapiens); assay: Transactivation of RXRalpha (unknown origin) expressed in COS1 cells at 1 uM after 18 hrs by luciferase reporter gene assay relative to bexarotene; format: cell-based; conditions: COS-1; outline: as §1
Mus musculus [6] = assay: Toxicity in ICR mouse assessed as weight gain at 30 mg/kg/day, po for 7 days relative to control; format: organism-based; set-up: route oral; conditions: in vivo, 168 h
Outline: (§2)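 Male ICR mice, 6−7 weeks old, four per cage, grouped by body weight. Oral 30 mg/kg or vehicle (1% ethanol/0.5% CMC in water, 10 mL/kg) once daily for 7 days, body weight recorded daily. After overnight fasting, mice were weighed under ether, and liver was removed and weighed. Serum was analysed on a dry-chemistry analyser for TG, TCHO, ALP, CRE, BUN and other markers. n = 7−23, ANOVA.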

Mus musculus [7] = assay: Toxicity in ICR mouse assessed as change in renal function parameters at 30 mg/kg/day, po for 7 days; format: organism-based; set-up: route oral; conditions: in vivo, 168 h; outline: as §2
Mus musculus [8] = assay: Toxicity in ICR mouse assessed as increase in blood triglyceride level at 30 mg/kg/day, po for 7 days; format: organism-based; set-up: route oral; conditions: in vivo, 168 h; outline: as §2
Mus musculus [9] = assay: Toxicity against KKAy mouse assessed as plasma gammaGTP level at 10 mg/kg/day, po for 14 days (reference value: 5.8 +/- 0.6 IU); format: organism-based; set-up: route oral; conditions: in vivo, 336 h
Mus musculus [10] = assay: Toxicity against KKAy mouse assessed as blood urea nitrogen level at 10 mg/kg/day, po for 14 days (reference value: 21.9 +/- 1.1 mg/dL); format: organism-based; set-up: route oral; conditions: in vivo, 336 h
Mus musculus [11] = assay: Toxicity against KKAy mouse assessed as plasma ALT level at 10 mg/kg/day, po for 14 days (reference value: 17.6 +/- 0.9 IU); format: organism-based; set-up: route oral; conditions: in vivo, 336 h
Mus musculus [12] = assay: Toxicity against KKAy mouse assessed as plasma ALP level at 10 mg/kg/day, po for 14 days (reference value: 358.2 +/- 43.1 IU); format: organism-based; set-up: route oral; conditions: in vivo, 336 h
Mus musculus [13] = assay: Toxicity against KKAy mouse assessed as plasma triglyceride level at 10 mg/kg/day, po for 14 days (reference value: 122.4 +/- 11.0 mg/dL); format: organism-based; set-up: route oral; conditions: in vivo, 336 h
Mus musculus [14] = assay: Toxicity against KKAy mouse assessed as plasma AST level at 10 mg/kg/day, po for 14 days (reference value: 49.6 +/- 2.3 IU); format: organism-based; set-up: route oral; conditions: in vivo, 336 h
Mus musculus [15] = assay: Toxicity against KKAy mouse assessed as creatinine level at 10 mg/kg/day, po for 14 days (reference value: 0.2 mg/dl); format: organism-based; set-up: route oral; conditions: in vivo, 336 h
Mus musculus [16] = assay: Toxicity against KKAy mouse assessed as total cholesterol level at 10 mg/kg/day, po for 14 days (reference value: 153.2 +/- 11.1 mg/dL); format: organism-based; set-up: route oral; conditions: in vivo, 336 h

| SMILES | Emax [1] [%] | Efficacy [2] [%] | EC50 [3] [nM] | Efficacy [4] [%] | Efficacy [5] [%] | further results |
| --- | --- | --- | --- | --- | --- | --- |
| Cc1cc2c(cc1-n1c(N)nc3cc(C(=O)O)ccc31)C(C)(C)CCC2(C)C | 103 | < 5 | 155 | 96 | 35 |  |
| CCN(c1ccc2c(c1)C(C)(C)CCC2(C)C)c1ccc(C(=O)O)cn1 |  | 86 | 3.8 | 98 | 96 | Activity (Mus musculus [6]): Non-toxic; Activity (Mus musculus [7]): Non-toxic; Activity (Mus musculus [8]): Non-toxic |
| Cc1cc2c(cc1-n1ccc3cc(C(=O)O)ccc31)C(C)(C)CCC2(C)C | 73 | 45 | 83 | 77 | 67 |  |
| Cc1cc2c(cc1-n1c(C)nc3cc(C(=O)O)ccc31)C(C)(C)CCC2(C)C | 94 | 28 | 367 | 80 | 70 | Activity (Mus musculus [6]): Non-toxic; Activity (Mus musculus [7]): Non-toxic; Activity (Mus musculus [8]): Non-toxic |
| Cc1cc2c(cc1-n1c(=O)[nH]c3cc(C(=O)O)ccc31)C(C)(C)CCC2(C)C |  | < 5 |  | 22 | < 5 |  |
| Cc1cc2c(cc1-n1c(=S)[nH]c3cc(C(=O)O)ccc31)C(C)(C)CCC2(C)C |  | < 5 |  | 37 | < 5 |  |
| Cc1cc2c(cc1-n1cnc3cc(C(=O)O)ccc31)C(C)(C)CCC2(C)C | 75 | < 5 | 633 | 72 | 52 |  |
| CCc1ccc(CCOc2ccc(CC3SC(=O)NC3=O)cc2)nc1 (centres undefined) [PIOGLITAZONE] |  |  |  |  |  | Activity (Mus musculus [9]): 7.3 IU; Activity (Mus musculus [10]): 22.2 mg/dL; Activity (Mus musculus [11]): 21.3 IU; Activity (Mus musculus [12]): 395.7 IU; Activity (Mus musculus [13]): 124 mg/dL; Activity (Mus musculus [14]): 45.3 IU; Activity (Mus musculus [15]): 0.2 mg/dL; Activity (Mus musculus [16]): 147.3 mg/dL |
